Results on five compounds are retold here after ChEMBL document CHEMBL3352211, “Ganoboninketals A-C, Antiplasmodial 3,4-seco-27-Norlanostane Triterpenes from Ganoderma boninense Pat” (J Nat Prod, 2014).

pIC50: −log10 of the molar value. Where only a bound is given, the exact number is not on record here.

The first data set has as its system RAW264.7. Put plainly: Cytotoxicity against mouse RAW264.7 cells assessed as reduction in cell viability at 200 uM. The class given is cell-based. The conditions noted are these: raw264.7, 200 µM.
For `C=C(C)[C@@H]1C[C@H](OC(C)=O)[C@]23OC[C@]4(CC(=O)[C@@H]2[C@@]1(C)CCC(=O)OC)[C@@]3(C)CC[C@@]41O[C@@]2(CC)CC[C@]1(C)O2`, the Activity result is reported as “Non-toxic”.

For `C=C(C)[C@@H]1CC(=O)C2=C(C(=O)C[C@]34CO[C@@]5(CC)CC[C@](C)(O5)[C@H]3CC[C@@]24C)[C@@]1(C)CCC(=O)OC`, the Activity entry was “Non-toxic”.

On to `C=C(C)[C@@H]1C[C@H](OC(C)=O)C2=C(C(=O)C[C@]34CO[C@@]5(CC)CC[C@](C)(O5)[C@H]3CC[C@@]24C)[C@@]1(C)CCC(=O)OC`, for which the Activity result is “Non-toxic”.

The test system of another data set is Plasmodium falciparum. Put plainly: Antiplasmodial activity against Plasmodium falciparum 3D7 infected in human RBC assessed as reduction in parasitemia after 48 hrs by fluorescence assay. The class given is functional, organism-based. The conditions noted are these: 3D7, 48 h. A digest of the protocol: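 P. falciparum 3D7 was grown in human RBCs in Albumax II-supplemented RPMI 1640. Assay cultures at 2% hematocrit and 1% parasitemia were exposed to compounds (DMSO solvent) for about 48 h at 37 °C. Parasite DNA was labelled with PicoGreen in TE buffer pH 7.5 with 2% Triton X-100 for 30 min in the dark and read at ex 485 / em 538 nm. IC50 came from linear interpolation; three independent experiments, each in triplicate.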
In the case of `C=C(C)[C@@H]1C[C@H](OC(C)=O)[C@]23OC[C@]4(CC(=O)[C@@H]2[C@@]1(C)CCC(=O)OC)[C@@]3(C)CC[C@@]41O[C@@]2(CC)CC[C@]1(C)O2`, the pIC50 is 5.77.

In the case of `C=C(C)[C@@H]1CC(=O)C2=C(C(=O)C[C@]34CO[C@@]5(CC)CC[C@](C)(O5)[C@H]3CC[C@@]24C)[C@@]1(C)CCC(=O)OC`, the pIC50 was 5.10.

For the compound `C=C(C)[C@@H]1C[C@H](OC(C)=O)C2=C(C(=O)C[C@]34CO[C@@]5(CC)CC[C@](C)(O5)[C@H]3CC[C@@]24C)[C@@]1(C)CCC(=O)OC`, the pIC50 is 5.40.

As for `C[C@@H]1CC[C@H]2[C@@H](C)C(=O)O[C@@H]3O[C@@]4(C)CC[C@@H]1[C@]32OO4` [ARTEMISININ], the negative logarithm of the IC50 (pIC50) is 7.52.

The test system of a further data set is RAW264.7. Put plainly: Antiinflammatory activity in mouse RAW264.7 cells assessed as inhibition of NO production after 24 hrs by Griess assay. The conditions noted are these: RAW264.7, 24 h. The class given is functional, cell-based. A digest of the protocol:
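RAW 264.7 mouse macrophages were kept in RPMI 1640 with 10% heat-inactivated FBS, penicillin and streptomycin at 37 °C and 5% CO2. They were seeded at 5 × 10^5 cells/mL. After 1 h, LPS (1 mg/mL as printed) and graded compound concentrations (DMSO solvent) were added for 24 h. Supernatant NO was measured by Griess reaction.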
(The Griess reaction detects nitrite, a stable product of nitric oxide.)
With `C=C(C)[C@@H]1C[C@H](OC(C)=O)[C@]23OC[C@]4(CC(=O)[C@@H]2[C@@]1(C)CCC(=O)OC)[C@@]3(C)CC[C@@]41O[C@@]2(CC)CC[C@]1(C)O2`, the pIC50 was 4.22.

Consider `C=C(C)[C@@H]1CC(=O)C2=C(C(=O)C[C@]34CO[C@@]5(CC)CC[C@](C)(O5)[C@H]3CC[C@@]24C)[C@@]1(C)CCC(=O)OC`, for which the pIC50 was 4.61.

With `C[C@]12CCC(=O)C=C1CC[C@@H]1[C@@H]2[C@@H](O)C[C@@]2(C)[C@H]1CC[C@]2(O)C(=O)CO` [HYDROCORTISONE], the pIC50 is 4.27.

Turning to `C=C(C)[C@@H]1C[C@H](OC(C)=O)C2=C(C(=O)C[C@]34CO[C@@]5(CC)CC[C@](C)(O5)[C@H]3CC[C@@]24C)[C@@]1(C)CCC(=O)OC`, the pIC50 was 4.01.

A further data set relates to A549. Nature of the data set: Cytotoxicity against human A549 cells assessed as reduction in cell viability after 72 hrs by MTT assay. The conditions noted are these: A549, 72 h. In kind it is functional, cell-based. Summed up:
(§1)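 Cells were exposed to compounds (DMSO solvent) for 72 h at 37 °C in 5% CO2. MTT (0.5 mg/mL in medium) was added for 4 h, and formazan was dissolved in DMSO and read at 540 nm. Inhibition rates were plotted against concentration to give IC50 (±SD); three independent experiments, each in triplicate.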
Take `C=C(C)[C@@H]1C[C@H](OC(C)=O)[C@]23OC[C@]4(CC(=O)[C@@H]2[C@@]1(C)CCC(=O)OC)[C@@]3(C)CC[C@@]41O[C@@]2(CC)CC[C@]1(C)O2`: the pIC50 is 4.45.

As for `C=C(C)[C@@H]1CC(=O)C2=C(C(=O)C[C@]34CO[C@@]5(CC)CC[C@](C)(O5)[C@H]3CC[C@@]24C)[C@@]1(C)CCC(=O)OC`, the pIC50 is less than 4.00.

As for `C=C(C)[C@@H]1C[C@H](OC(C)=O)C2=C(C(=O)C[C@]34CO[C@@]5(CC)CC[C@](C)(O5)[C@H]3CC[C@@]24C)[C@@]1(C)CCC(=O)OC`, the negative logarithm of the IC50 (pIC50) is 4.32.

For a further data set, the system named is HeLa. Put plainly: Cytotoxicity against human HeLa cells assessed as reduction in cell viability after 72 hrs by MTT assay. In kind it is functional, cell-based.
Conditions: not given
Summed up: as §1
(Formazan colour is commonly taken as a measure of viable cells.)
As for `C=C(C)[C@@H]1C[C@H](OC(C)=O)[C@]23OC[C@]4(CC(=O)[C@@H]2[C@@]1(C)CCC(=O)OC)[C@@]3(C)CC[C@@]41O[C@@]2(CC)CC[C@]1(C)O2`, the pIC50 is less than 4.00.

As for `C=C(C)[C@@H]1CC(=O)C2=C(C(=O)C[C@]34CO[C@@]5(CC)CC[C@](C)(O5)[C@H]3CC[C@@]24C)[C@@]1(C)CCC(=O)OC`, the pIC50 is 4.18.

For the compound `C=C(C)[C@@H]1C[C@H](OC(C)=O)C2=C(C(=O)C[C@]34CO[C@@]5(CC)CC[C@](C)(O5)[C@H]3CC[C@@]24C)[C@@]1(C)CCC(=O)OC`, the negative logarithm of the IC50 (pIC50) was less than 4.00.

As usually defined, the pIC50 is −log10 of the IC50, conventionally taken in molar units.
